The source made the active and inactive calls. No cut-off for these calls is given here.
Columns and labels:
[1] = target: T1, Cellular tumor antigen p53 (Homo sapiens, UniProt P04637); assay: Activation of p53 in human NUGC4 cells assessed as change in IL6 mRNA level at 60 uM after 18 hrs by RT-PCR method relative to control; assay type: cell-based; conditions: read-out: FC
Outline: (§1)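 p53 signaling qPCR array of 84 p53-pathway genes. Cells were treated in 6-well plates for 18 h with 0.5% DMSO in compound and control samples. Total RNA was extracted and fold-changes were obtained by the ΔΔCt method against untreated control, with β2-microglobulin (B2M) as housekeeping gene. Two independent biological replicates per cell line.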

[2] = target: T1, Cellular tumor antigen p53; assay: Activation of p53 in human NUGC4 cells assessed as change in BAI1 mRNA level at 60 uM after 18 hrs by RT-PCR method relative to control; assay type: cell-based; conditions: read-out: FC
Outline: (§2)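 p53 signalling qPCR array covering 84 p53 pathway genes. Cells were exposed for 18 h, and compound and control wells both held 0.5% DMSO. Total RNA was extracted and purified. Fold-changes were calculated by the ΔΔCt method against the untreated sample, with β2-microglobulin (B2M) as the housekeeping gene. Each cell line was run in two independent biological replicates.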

[3] = target: T1, Cellular tumor antigen p53; assay: Activation of p53 in human NUGC4 cells assessed as change in PCNA mRNA level at 60 uM after 18 hrs by RT-PCR method relative to control; assay type: cell-based; conditions: read-out: FC
[4] = target: T1, Cellular tumor antigen p53; assay: Activation of p53 in human NUGC4 cells assessed as change in PPM1D mRNA level at 60 uM after 18 hrs by RT-PCR method relative to control; assay type: cell-based; conditions: read-out: FC
[5] = tested on: Cellular tumor antigen p53 (Homo sapiens), P04637 [Y220C]; assay: Activation of p53 Y220C mutant in human NUGC3 cells assessed as change in CDKN1A mRNA level at 60 uM after 18 hrs by RT-PCR method relative to control; assay type: cell-based
Outline: (§3)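 p53 signalling qPCR array covering 84 genes. Cells were exposed for 18 h, with 0.5% DMSO in both compound and control samples. Total RNA was extracted and purified. Fold-changes were calculated by ΔΔCt using β2-microglobulin (B2M) as the housekeeping gene. Two independent biological replicates were run per cell line.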

[6] = tested on: Cellular tumor antigen p53 (Homo sapiens), P04637 [Y220C]; assay: Activation of p53 Y220C mutant in human NUGC3 cells assessed as change in NF1 mRNA level at 60 uM after 18 hrs by RT-PCR method relative to control; assay type: cell-based; outline: as §2
[7] = tested on: Cellular tumor antigen p53 (Homo sapiens), P04637 [Y220C]; assay: Activation of p53 Y220C mutant in human NUGC3 cells assessed as change in BCL2A1 mRNA level at 60 uM after 18 hrs by RT-PCR method relative to control; assay type: cell-based; outline: as §3
[8] = tested on: Cellular tumor antigen p53 (Homo sapiens), P04637 [Y220C]; assay: Activation of p53 Y220C mutant in human NUGC3 cells assessed as change in CCNE1 mRNA level at 60 uM after 18 hrs by RT-PCR method relative to control; assay type: cell-based; outline: as §3
[9] = tested on: Cellular tumor antigen p53 (Homo sapiens), P04637 [Y220C]; assay: Activation of p53 Y220C mutant in human NUGC3 cells assessed as change in CASP9 mRNA level at 60 uM after 18 hrs by RT-PCR method relative to control; assay type: cell-based; outline: as §3
[10] = tested on: Cellular tumor antigen p53 (Homo sapiens), P04637 [Y220C]; assay: Activation of p53 Y220C mutant in human NUGC3 cells assessed as change in FASLG mRNA level at 60 uM after 18 hrs by RT-PCR method relative to control; assay type: cell-based; outline: as §3
[11] = tested on: Cellular tumor antigen p53 (Homo sapiens), P04637 [Y220C]; assay: Activation of p53 Y220C mutant in human HuH7 cells assessed as increase in Bax mRNA level at 30 uM after 18 hrs by RT-PCR method; assay type: cell-based
Outline: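 Real-time PCR. Cells were treated for 18 h, with 0.5% DMSO in both compound and control samples. Relative mRNA levels were quantified by the ΔΔCt method as fold-change against the untreated sample. Each sample was measured in triplicate, and data are given as mean ± SEM with an unpaired t-test.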

[12] = tested on: Cellular tumor antigen p53 (Homo sapiens), P04637 [Y220C]; assay: Activation of p53 Y220C mutant in human NUGC3 cells assessed as change in MDM2 mRNA level at 60 uM after 18 hrs by RT-PCR method relative to control; assay type: cell-based; outline: as §2
[13] = tested on: Cellular tumor antigen p53 (Homo sapiens), P04637 [Y220C]; assay: Activation of p53 Y220C mutant in human NUGC3 cells assessed as change in TP53BP2 mRNA level at 60 uM after 18 hrs by RT-PCR method relative to control; assay type: cell-based; outline: as §2
[14] = tested on: Cellular tumor antigen p53 (Homo sapiens), P04637 [Y220C]; assay: Activation of p53 Y220C mutant in human NUGC3 cells assessed as change in EGR1 mRNA level at 60 uM after 18 hrs by RT-PCR method relative to control; assay type: cell-based; outline: as §3
[15] = target: T1, Cellular tumor antigen p53; assay: Activation of p53 in human NUGC4 cells assessed as change in BCL2 mRNA level at 60 uM after 18 hrs by RT-PCR method relative to control; assay type: cell-based; conditions: read-out: FC; outline: as §2
[16] = target: T1, Cellular tumor antigen p53; assay: Activation of p53 in human NUGC4 cells assessed as change in BTG2 mRNA level at 60 uM after 18 hrs by RT-PCR method relative to control; assay type: cell-based; conditions: read-out: FC; outline: as §1
Huh-7 = assay: Upregulation of p21 mRNA level in p53 Y220C mutant knockout human HuH7 cells at 30 uM after 18 hrs by RT-PCR method; assay type: functional, cell-based
[17] = target: T1, Cellular tumor antigen p53; assay: Activation of p53 in human NUGC4 cells assessed as change in NF1 mRNA level at 60 uM after 18 hrs by RT-PCR method relative to control; assay type: cell-based; conditions: read-out: FC; outline: as §1
[18] = target: T1, Cellular tumor antigen p53; assay: Activation of p53 in human NUGC4 cells assessed as change in E2F1 mRNA level at 60 uM after 18 hrs by RT-PCR method relative to control; assay type: cell-based; conditions: read-out: FC; outline: as §1
[19] = target: T1, Cellular tumor antigen p53; assay: Activation of p53 in human NUGC4 cells assessed as change in KRAS mRNA level at 60 uM after 18 hrs by RT-PCR method relative to control; assay type: cell-based; conditions: read-out: FC; outline: as §1
[20] = target: T1, Cellular tumor antigen p53; assay: Activation of p53 in human NUGC4 cells assessed as change in CRADD mRNA level at 60 uM after 18 hrs by RT-PCR method relative to control; assay type: cell-based; conditions: read-out: FC; outline: as §1
[21] = target: T1, Cellular tumor antigen p53; assay: Activation of p53 in human NUGC4 cells assessed as change in ADGRB1 mRNA level at 60 uM after 18 hrs by RT-PCR method relative to control; assay type: cell-based; conditions: read-out: FC; outline: as §2
[22] = target: T1, Cellular tumor antigen p53; assay: Activation of p53 in human NUGC4 cells assessed as change in SIRT1 mRNA level at 60 uM after 18 hrs by RT-PCR method relative to control; assay type: cell-based; conditions: read-out: FC
[23] = target: T1, Cellular tumor antigen p53; assay: Activation of p53 in human NUGC4 cells assessed as change in TP73 mRNA level at 60 uM after 18 hrs by RT-PCR method relative to control; assay type: cell-based; conditions: read-out: FC
[24] = target: T1, Cellular tumor antigen p53; assay: Activation of p53 in human NUGC4 cells assessed as change in PIDD1 mRNA level at 60 uM after 18 hrs by RT-PCR method relative to control; assay type: cell-based; conditions: read-out: FC
[25] = tested on: Cellular tumor antigen p53 (Homo sapiens), P04637 [Y220C]; assay: Activation of p53 Y220C mutant in human NUGC3 cells assessed as change in NFKB1 mRNA level at 60 uM after 18 hrs by RT-PCR method relative to control; assay type: cell-based; outline: as §2
[26] = tested on: Cellular tumor antigen p53 (Homo sapiens), P04637 [Y220C]; assay: Activation of p53 Y220C mutant in human NUGC3 cells assessed as change in E2F1 mRNA level at 60 uM after 18 hrs by RT-PCR method relative to control; assay type: cell-based; outline: as §3
[27] = target: T1, Cellular tumor antigen p53; assay: Activation of p53 in human NUGC4 cells assessed as change in CCNG1 mRNA level at 60 uM after 18 hrs by RT-PCR method relative to control; assay type: cell-based; conditions: read-out: FC; outline: as §1

In the case of CCNC(=O)c1c(O)c(I)c(-n2cccc2)c2sc(N(CC)CC)nc12, the fold induction at 60 µM [1] is reported as 7.9, the fold induction at 60 µM [2] is reported as 2.9 and the fold induction at 60 µM [3] is reported as 0.6. For the same compound, the fold induction at 60 µM [4] was 0.9, the fold change (FC) [5] was 3.1 and the fold change (FC) [6] was 1.4. It also gave a fold change (FC) [7] of 3.9, a fold change (FC) [8] of 1.2 and a fold change (FC) [9] of 1. For the same compound, the fold change (FC) [10] was 1.1, the Activity [11] was “Active” and the fold change (FC) [12] was 1. The fold change (FC) [13] was 1.8, the fold change (FC) [14] was 1 and the fold induction at 60 µM [15] was 1.2. For the same compound, the fold induction at 60 µM [16] was 0.6, the Activity (Huh-7) was “inactive” and the fold induction at 60 µM [17] was 0.8. For the same compound, the fold induction at 60 µM [18] was 0.5, the fold induction at 60 µM [19] was 0.9 and the fold induction at 60 µM [20] was 0.8. It also gave a fold induction at 60 µM [21] of 2.9, a fold induction at 60 µM [22] of 0.9 and a fold induction at 60 µM [23] of 0.4. For the same compound, the fold induction at 60 µM [24] was 0.8, the fold change (FC) [25] was 1.5 and the fold change (FC) [26] was 1. For the same compound, the fold induction at 60 µM [27] was 1.

Reference: ChEMBL document CHEMBL4152234, “Aminobenzothiazole derivatives stabilize the thermolabile p53 cancer mutant Y220C and show anticancer activity in p53-Y220C cell lines” (Eur J Med Chem, 2018)
